Screening data: PubChem, several laboratories
NS3 helicase inh: HCV NS3 helicase inhibition; 0.56% of 290,000 active; NS3 helicase DNA unwinding, Cy5 molecular beacon fluorescence; inhibition, % at 10.9 µM; AID 1800;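 active = inhibition above the mean of all tested compounds plus 3 SD, set per campaign, cut at about 35% in these data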;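 note: 0% = DMSO wells and 100% = thioflavine S control wells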
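Test system: hepatitis C virus NS3 helicase domain fragment enzyme. Also added: annealed dual-labelled DNA beacon duplex, ATP-started. Timing: 60 min unwinding reaction at 25 °C after ATP addition. Technique: Cy5 fluorescence. Measure: % inhibition of unwinding.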
DNA FID counter-1: counter-screen for HCV NS3 helicase inhibitors: DNA intercalator displacement. DNA fluorescent intercalator displacement, fluorescence. inhibition, % at 7.9 µM. 0.17% of 290,000 active. AID 1845;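 note: 0% = vehicle and 100% = reference compound; higher means more ethidium bromide displaced from hairpin DNA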
IMP-1 inh: inhibitors of Pseudomonas aeruginosa IMP-1 metallo-beta-lactamase | purified IMP-1, nitrocefin hydrolysis, epi-absorbance fluorescence | inhibition, % at 5.6 µM | 0.45% of 290,000 active | AID 1556;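 active = inhibition above the mean plus 3 SD of all compounds in the same screening run, cut at about 4.5% in these data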;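 note: 0% = IMP-1 with DMSO and 100% = DMSO wells lacking enzyme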
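assay system = purified recombinant IMP-1 metallo-beta-lactamase enzyme | schedule = 15 min preincubation plus 25 min reaction at 25 °C | signal = Epi-absorbance fluorescence, 480 nm excitation, 530 nm emission | read-out basis = percent inhibition from optical density relative to buffer-blank wells | controls = IMP-1 with DMSO as 0%, enzyme-free DMSO as 100%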
VIM-2 inh: blocks Pseudomonas aeruginosa VIM-2 metallo-beta-lactamase | purified VIM-2, nitrocefin hydrolysis, epi-absorbance fluorescence | inhibition, % at 5.6 µM | 0.89% of 290,000 active;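 active = inhibition above the mean of all tested compounds plus 3 SD, cutoff set per screening run, cut at about 7.5% in these data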;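 note: red hydrolysis product quenches plate fluorescence so inhibitors raise well fluorescence; 0% = enzyme with DMSO and 100% = DMSO without enzyme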
SUMO HTRF inh: inhibitors of human SUMOylation (UBC9); HTRF SUMOylation assay, SAE1/SAE2 + UBC9, in vitro; AID 2006; inhibition, % at 35 µM; P63279; 0.36% of 290,000 active; in the data active = inhibition above about 50%, passing the limit was not always enough; inconclusive = no clear call, values can overlap the other calls
Target sequence (P63279 whole entry, looked up): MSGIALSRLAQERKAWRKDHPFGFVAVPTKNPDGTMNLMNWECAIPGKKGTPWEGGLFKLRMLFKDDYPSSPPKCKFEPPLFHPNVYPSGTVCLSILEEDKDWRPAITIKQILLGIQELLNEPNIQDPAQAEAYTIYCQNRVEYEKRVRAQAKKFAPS
NS3 helicase cf: HCV NS3 helicase inhibition, confirmation assay | shares compounds with NS3 helicase inh | NS3 helicase DNA unwinding, Cy5 molecular beacon fluorescence | inhibition, % at 10.9 µM | 31% of 1,600 active | AID 1943;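 active = inhibition above the mean of all tested compounds plus 3 SD, cutoff set per campaign, cut at about 36% in these data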
DNA FID counter-2: counter-screen for HCV NS3 helicase inhibitors: DNA intercalator displacement; AID 1945; 4% of 1,600 active; inhibition, % at 7.9 µM; DNA fluorescent intercalator displacement, fluorescence; shares compounds with NS3 helicase inh;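 note: 0% = vehicle and 100% = reference compound; higher means more displacement of ethidium bromide from the DNA hairpin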
FID counter DR: counter-screen for HCV NS3 helicase inhibitors: DNA intercalator displacement dose response | AID 2172 | shares compounds with NS3 helicase inh | 120 tested, under 10 active | IC50, µM | fluorescent intercalator displacement from DNA, fluorescence; call rule not given here
* marks the source's active call; other numbers are inactive results; ? = inconclusive; · = not tested or not shown. An excerpt weighted towards active compounds, which were near 2.1% of everything screened. Cut-off read from the data, not from the text of the source, unless noted: active = inhibition above about 37%; inactive = the rest.

SMILES | NS3 helicase inh | DNA FID counter-1 | IMP-1 inh | VIM-2 inh | SUMO HTRF inh | NS3 helicase cf | DNA FID counter-2 | others
COC(=O)c1ccc(NS(=O)(=O)c2cc(-c3cc(C)no3)ccc2OC)cc1 | -9 | -12 | -3 | -1 | 7 | · | ·
O=C(NNC1CC(=O)N(c2ccc(Cl)cc2)C1=O)c1ccccc1Cl (stereo not given) | 38* | -18 | -2 | -6 | -12 | -14 | -6
O=C(O)c1ccc(Cl)c2c1C1C=CCC1C(c1ccccn1)N2 (stereo not given) | 63* | -18 | 0 | -1 | 33 | 75* | 7
S=c1[nH]nc(-c2ccc3ccccc3n2)n1-c1ccccc1Cl | 1 | -15 | -1 | -1 | -4 | · | ·
COc1ccccc1N1CCN(C(=O)CSc2nc(C)c(Cc3ccccc3)c(=O)[nH]2)CC1 | 41* | -9 | 0 | 1 | 17 | -18 | -43
CC1Cc2cc(/C(O)=C3/C(=O)C(=O)N(CCCn4ccnc4)C3c3ccc(Br)cc3)ccc2O1 (stereo not given) | -4 | -37 | -1 | -3 | 6 | · | ·
COc1ccccc1OCCCOc1cccc(/C=C2\SC(=O)NC2=O)c1 | 44* | -37 | -6 | -4 | 28 | 68* | -9 | FID counter DR=>79
Cc1ccc(NC(=O)C(C)N2C(=O)c3ccccc3C2=O)cc1S(=O)(=O)N1CCOCC1 (stereo not given) | 9 | 0 | 0 | -1 | 20 | · | ·
Cc1cc(-c2csc(NC(=O)c3cc4ccccc4o3)n2)c(C)n1C | 50* | -13 | -1 | -3 | 32 | 25 | 16
O=C1CC(Nc2ccc(N3CCOCC3)cc2)C(=O)N1c1cccc(C(F)(F)F)c1 (stereo not given) | 48* | -17 | -11 | -5 | -13 | -8 | -1
COc1ccccc1NC(=O)/C=C\c1ccco1 | 53* | -11 | -1 | -2 | 2 | -10 | -1
CCc1nc(SCC(=O)OC)c2c3c(sc2n1)COC(C)(C)C3 | -12 | -30 | -3 | 1 | 11 | · | ·
CCOC(=O)CCSc1nc(-c2ccc3c(c2)OCO3)cc(C(F)(F)F)c1C#N | -4 | 0 | -3 | -2 | 2 | · | ·
O=C(Nc1ccccc1)c1ccc(OC(=O)c2ccccc2)cc1 | -3 | -2 | -3 | -2 | 17 | · | ·
COC(=O)c1ccc(OC(C)C(=O)c2ccc(C)cc2)cc1 (stereo not given) | 37* | -14 | -3 | -5 | -2 | -8 | -16
CC(/C=N/n1c(-c2ccco2)n[nH]c1=S)=C\c1ccco1 | 51* | -16 | -2 | 7 | 64* | -2 | 9
CC1CCCCC1NC(=O)COC(=O)c1c2c(nc3ccccc13)/C(=C/c1ccco1)CC2 (stereo not given) | 47* | -12 | -3 | 1 | 65* | 97* | 1 | FID counter DR=>79
CC1CCc2c(sc3nc(SCC(=O)O)n(-c4ccccc4)c(=O)c23)C1 (stereo not given) | 37* | -36 | -2 | -1 | 21 | 15 | -16
COc1ccc(CC(=O)O/N=C(\N)c2ccccc2)cc1OC | 0 | -24 | -2 | -4 | -20 | · | ·
O=C(Cc1c(F)cccc1Cl)NCc1cccnc1 | 0 | -2 | -2 | -2 | -10 | · | ·
CCCCN(C)CC(O)Cn1cc(/C=C/C(=O)c2ccc(C)cc2)c2ccccc21 (stereo not given) | -56 | 23 | -4 | -5 | 11 | · | ·
Cc1c(Cl)cccc1NC(=S)NCc1cccn1C | 3 | -2 | -1 | -3 | 10 | · | ·
NC(N)=Nc1nc2ccc(Cl)cc2c(=O)[nH]1 | -1 | -3 | -3 | -5 | 10 | · | ·
O=C(NNc1nc2ccccc2s1)c1ccccc1F | 51* | -12 | 0 | 0 | -3 | -6 | 11
O=C(Nc1nc2cc(Cl)ccc2s1)C1CCCN(S(=O)(=O)c2cccc3cccnc23)C1 (stereo not given) | 2 | 0 | -4 | -5 | -22 | · | ·
SMILES | NS3 helicase inh | DNA FID counter-1 | IMP-1 inh | VIM-2 inh | SUMO HTRF inh | NS3 helicase cf | DNA FID counter-2 | others
CCOC(=O)c1c(-c2ccccc2)oc2ccc(OCC(=O)NNC(=O)CCC(=O)O)cc12 | 41* | -48 | -6 | -2 | 34 | 9 | -18
C=CCOc1ccc(Br)cc1/C=C1\NC(=S)N(C(C)=O)C1=O | 40* | -16 | -2 | -3 | 19 | 3 | 3
COc1cc(/C=N/Nc2ccc(Cl)c(C(=O)O)c2)ccc1OC(=O)c1ccco1 | 38* | -23 | -1 | 5 | -7 | 65* | -12
O=C(CC1Nc2cccc3cccc(c23)NC1=O)Nc1ccccc1 (stereo not given) | 67* | -14 | -2 | 1 | 81 | -10 | 11
Cc1cc(OCC(=O)Nc2ccc(CN3CCOCC3)cc2)c2c(C)cc(=O)oc2c1 | -6 | 14 | 1 | 4 | 23 | · | ·
O=C(OCc1ccc(F)cc1)c1cc2ccccc2cc1O | -1 | -10 | -1 | -1 | -4 | · | ·
NC(=O)c1sc2nc3c(c(-c4ccco4)c2c1N)CCCC3 | 10 | -19 | -1 | 1 | -12 | · | ·
Cc1ccc(NC(=O)CCS(=O)(=O)c2cccc3nonc23)cc1Cl | 42* | 6 | 1 | 0 | -10 | -11 | 3
COc1ccc(C(=O)[C@H]2[C@H]3C(=O)N(c4ccc(C)cc4)C(=O)[C@H]3C3C=CC=NN32)cc1 (stereo not given in full) | 60* | -20 | -1 | 1 | -28 | -16 | -19
O=C(CSc1nc2nc(-c3cccs3)cc(C(F)(F)F)c2c(=O)[nH]1)Nc1c(F)c(F)c(F)c(F)c1F | 12 | -2 | -3 | -3 | 24 | · | ·
Cc1ccc(S(=O)(=O)NC(=O)c2ccc(-c3ccc(-c4ccccc4)cc3)o2)c(C)c1 | 12 | -10 | -2 | -2 | 16 | · | ·
CCc1ccc(-n2c(SCC(=O)N3CCC(C(=O)O)CC3)nnc2-c2ccncc2)cc1 | 4 | -40 | -2 | 0 | 10 | · | ·
Clc1cccc(Cl)c1C[n+]1ccc2ccccc2c1 | -4 | 1 | -2 | 1 | 10 | · | ·
O=C(O)c1cc(-c2ccco2)nn1-c1cccc(Cl)c1 | 48* | -16 | -3 | -1 | 49 | 32 | 0
O=c1c2ccccc2sc2nc(C3CCCCC3)n(Cc3ccco3)c(=O)c12 | 40* | -32 | -1 | 4 | 8 | 27 | -9
COc1ccc(CCNC(=O)c2cc3c(=O)n4ccccc4nc3n(CCN3CCOCC3)c2=N)cc1 | 0 | -7 | -2 | 3 | 10 | · | ·
CC1=Nc2ccccc2/C1=C/c1c(N)n2c(S(=O)(=O)CC(C)C)nsc2nc1=O | 36* | -30 | -3 | -5 | -6 | 54* | -15
Cc1cc(C)cc(N2CC(C(=O)OCC(=O)Nc3cc(C)on3)CC2=O)c1 (stereo not given) | 6 | -21 | -1 | 0 | 10 | · | ·
COc1ccccc1OCC(=O)NCC1CCCN(Cc2cnn(C)c2C)C1 (stereo not given) | 5 | -2 | -3 | -1 | 6 | · | ·
